pKi: −log10 of the molar value. “Also recorded” adds a separate entry of the source.
Tests used:
[1] = tested on: mushroom tyrosinase (EC 1.14.18.1); assay: In vitro mushroom tyrosinase inhibition assay; assay type: biochemical; settings: SAR discussion
[2] = target: mushroom tyrosinase (Agaricus bisporus, UniProt C7FF04); assay: Kinetic study of tyrosinase inhibition; assay type: biochemical
Method in brief: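 Mushroom tyrosinase diphenolase activity; test compound in DMSO, pre-incubated 20 min at 28 °C with enzyme (added as 600 U mL−1 solution) in 50 mM phosphate buffer pH 6.8. Inhibitor 5–50 µM; L-Dopa 0.1–1.5 mM. Dopachrome at 490 nm read each minute for 10 min; initial velocity from linear segment. Lineweaver–Burk plots gave Km and Vmax; Ki from slope versus inhibitor concentration.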

Sequence of mushroom tyrosinase (C7FF04 1-392): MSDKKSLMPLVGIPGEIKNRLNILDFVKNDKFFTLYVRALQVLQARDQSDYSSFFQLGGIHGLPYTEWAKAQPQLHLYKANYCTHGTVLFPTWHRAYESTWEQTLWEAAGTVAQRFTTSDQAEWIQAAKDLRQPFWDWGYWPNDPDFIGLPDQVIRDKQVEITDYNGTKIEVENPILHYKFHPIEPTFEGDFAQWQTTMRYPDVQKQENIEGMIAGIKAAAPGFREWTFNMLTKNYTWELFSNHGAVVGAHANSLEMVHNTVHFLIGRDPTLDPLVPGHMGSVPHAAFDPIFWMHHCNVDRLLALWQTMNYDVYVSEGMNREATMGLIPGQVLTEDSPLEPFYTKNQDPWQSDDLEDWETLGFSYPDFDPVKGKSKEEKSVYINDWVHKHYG

Compound | activity against tyrosinase (in words) [1] | pKi [2] | type of inhibition ([2]; Lineweaver-Burk plot, L-Dopa substrate)
CC1(C)CC(=O)C2=C(C1)OC(N)=C(C#N)C2c1ccc(OCc2ccc(F)cc2)cc1 (stereo not drawn) [6c, 2-Amino-4-(4-((4-fluorobenzyl)oxy)phenyl)-7,7-dimethyl-5-oxo-5,6,7,8-tetrahydro-4H-chromene-3-carbonitrile] | no activity |  | 
CC1(C)CC(=O)C2=C(C1)OC(N)=C(C#N)C2c1ccc(OCc2ccc(C#N)cc2)cc1 (stereo not drawn) [6f, 2-Amino-4-(4-((4-cyanobenzyl)oxy)phenyl)-7,7-dimethyl-5-oxo-5,6,7,8-tetrahydro-4H-chromene-3-carbonitrile] |  | 4.79 | competitive inhibition; also recorded: competitive inhibitor
